Laboratory results: ChEMBL document CHEMBL1122845, “Inhibitors of blood platelet aggregation. Effects of some 1,2-benzisothiazol-3-ones on platelet responsiveness to adenosine diphosphate and collagen” (J Med Chem, 1985)
pIC50: −log10 of the molar value.

Assays:
Cavia porcellus [1] = assay: The compound was tested ex vivo at a dose of 0.08 mmol/kg or collagen induced platelet aggregation in guinea pig; assay type: functional
Outline: (§1)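 Male rats (~200 g) or guinea pigs (~300 g), overnight fasted, n=5-10, received compound orally in 1% methylcellulose (5 mL/kg); vehicle-only controls. After 2 h, CO2 kill and vena cava blood into citrate (102 mM rat, 129 mM guinea pig). PRP set to 800000/µL (rat) or 500000/µL (guinea pig). Collagen EC50 (response of 50 mm; max 50 µg/mL) interpolated from a log plot. Dose ratio = treated/control mean EC50; t-test. Pooled PRP sometimes used.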

Cavia porcellus [2] = assay: Ex vivo inhibition of ADP induced guinea pig platelet aggregation following 0.08 mmol/kg administration.; assay type: functional
Outline: (§2)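 Fasted male rats (~200 g) or guinea pigs (~300 g), n=5-10, dosed orally (5 mL/kg) in 1% methylcellulose; methylcellulose alone as control. Killed with CO2 after 2 h. Vena cava blood citrated (102 mM rat, 129 mM guinea pig); PRP adjusted to 800000/µL (rat) or 500000/µL (guinea pig). EC25 for first-phase ADP aggregation (max 8 µM) interpolated from two 2-fold-spaced ADP levels. Dose ratio = treated/control mean EC25; Student's t-test. Some groups tested as pooled PRP.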

Rattus norvegicus [3] = assay: The compound was tested ex vivo at a dose of 0.15 mmol/kg for collagen induced platelet aggregation in rat; assay type: functional; outline: as §1
Rattus norvegicus [4] = assay: The compound was tested ex vivo at a dose of 0.15 mmol/kg for ADP induced platelet aggregation in rat; assay type: functional; outline: as §2
Cavia porcellus [5] = assay: Ex vivo inhibition of collagen induced guinea pig platelet aggregation following 0.08 mmol/kg administration.; assay type: functional; outline: as §1
Cavia porcellus [6] = assay: The compound was tested ex vivo at a dose of 0.04 mmol/kg for collagen induced platelet aggregation in guinea pig; assay type: functional; outline: as §1
Cavia porcellus [7] = assay: The compound was tested ex vivo at a dose of 0.04 mmol/kg for ADP induced platelet aggregation in guinea pig; assay type: functional; outline: as §2
Homo sapiens [8] = species on record: Homo sapiens; assay: (§3) In vitro inhibitory activity against human platelet aggregation in the presence of collagen; assay type: functional, organism-based
Homo sapiens [9] = species on record: Homo sapiens; assay: In vitro inhibitory activity against human platelet aggregation in the presence of Adenosine diphosphate; assay type: functional
Outline: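 Human citrated PRP, platelet count adjusted to 350000/µL with autologous platelet-poor plasma. 90 µL PRP preincubated 3 min at 37 °C with compound or saline (DMF vehicle where needed), stirred at 1100 rpm. ADP chosen per preparation to give a clear first-phase response (typically 1 µM). Photometric read-out: maximum rise in light transmission within 1 min. IC50 determined.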

Rattus norvegicus [10] = assay: The compound was tested ex vivo at a dose of 0.08 mmol/kg for ADP induced platelet aggregation in rat; assay type: functional; outline: as §2
Rattus norvegicus [11] = assay: The compound was tested ex vivo at a dose of 0.08 mmol/kg for collagen induced platelet aggregation in rat; assay type: functional; outline: as §1
Cavia porcellus [12] = assay: The compound was tested ex vivo at a dose of 0.15 mmol/kg for ADP induced platelet aggregation in guinea pig; assay type: functional; outline: as §2
Cavia porcellus [13] = assay: The compound was tested ex vivo fat a dose of 0.15 mmol/kg for collagen induced platelet aggregation in guinea pig; assay type: functional; outline: as §1
Rattus norvegicus [14] = assay: The compound was tested ex vivo at a dose of 0.3 mmol/kg for collagen induced platelet aggregation in rat; assay type: functional; outline: as §1
Rattus norvegicus [15] = assay: The compound was tested ex vivo at a dose of 0.3 mmol/kg for ADP induced platelet aggregation in rat; assay type: functional; outline: as §2
Homo sapiens [16] = species on record: Homo sapiens; assay: as §3; assay type: functional
Outline: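 Aggregation measured photometrically in human citrated PRP (350000 platelets/µL, stirred at 1100 rpm). Compound or saline preincubated 3 min at 37 °C. Collagen at a just-maximal level chosen for each sample (typically 0.7-1.4 µg/mL). Maximum increase in light transmission measured. IC50 = concentration giving 50% inhibition.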

Cavia porcellus [17] = assay: The compound was tested at a dose of 0.08 mmol/kg ex vivo for collagen induced platelet aggregation in guinea pig; assay type: functional; outline: as §1
Cavia porcellus [18] = assay: The compound was tested ex vivo at a dose of 0.15 mmol/kg for collagen induced platelet aggregation in guinea pig
Rattus norvegicus [19] = assay: The compound was tested at a dose of 0.15 mmol/kg ex vivo for collagen induced platelet aggregation in rat; assay type: functional; outline: as §1
Rattus norvegicus [20] = assay: The compound was tested at a dose of 0.15 mmol/kg ex vivo for ADP induced platelet aggregation in rat; assay type: functional; outline: as §2
Cavia porcellus [21] = assay: The compound was tested ex vivo at a dose of 0.3 mmol/kg for ADP induced platelet aggregation in guinea pig; assay type: functional; outline: as §2
Cavia porcellus [22] = assay: The compound was tested ex vivo at a dose of 0.08 mmol/kg for ADP induced platelet aggregation in guinea pig; assay type: functional; outline: as §2
Cavia porcellus [23] = assay: The compound was tested ex vivo at a dose of 0.15 mmol/kg for collagen induced platelet aggregation in guinea pig; assay type: functional; outline: as §1
Cavia porcellus [24] = assay: The compound was tested ex vivo at a dose of 0.3 mmol/kg for collagen induced platelet aggregation in guinea pig; assay type: functional; outline: as §1
Cavia porcellus [25] = assay: The compound was tested ex vivo at a dose of 0.08 mmol/kg for collagen induced platelet aggregation in guinea pig; assay type: functional; outline: as §1
Rattus norvegicus [26] = assay: The compound was tested at a dose of 0.3 mmol/kg ex vivo for collagen induced platelet aggregation in rat; assay type: functional; outline: as §1
Cavia porcellus [27] = species on record: Cavia porcellus; assay: The compound was tested ex vivo for ADP induced platelet aggregation in guinea pig; assay type: functional; outline: as §2
Cavia porcellus [28] = species on record: Cavia porcellus; assay: The compound was tested ex vivo for collagen induced platelet aggregation in guinea pig; assay type: functional; outline: as §1

O=c1c2ccccc2sn1CCCCCN1CC2CCC(CC2)C1
Activity (Cavia porcellus [1]): 2.8
Activity (Cavia porcellus [2]): 1.2

CCN(CC)CCn1sc2ccccc2c1=O
Activity (Rattus norvegicus [3]): 2.6
Activity (Rattus norvegicus [4]): 1.3

O=c1c2ccccc2sn1CCCCN1CCCC1
Activity (Cavia porcellus [2]): 1.4
Activity (Cavia porcellus [5]): 1.9

O=c1c2cc(Cl)c(Cl)cc2sn1CCN1CCCC1
Activity (Rattus norvegicus [3]): 1.8
Activity (Rattus norvegicus [4]): 1.4

Cc1cc(C)c2c(=O)n(CCN3CCCCC3)sc2c1
Activity (Cavia porcellus [2]): >24
Activity (Cavia porcellus [6]): >21
Activity (Cavia porcellus [5]): >21
Activity (Cavia porcellus [7]): 2.1

COc1cc2sn(CCCCN3CC4CCC(CC4)C3)c(=O)c2cc1OC
pIC50 (Homo sapiens [8]): 4.80
pIC50 (Homo sapiens [9]): 4.00
Activity (Rattus norvegicus [10]): 1.4
Activity (Cavia porcellus [2]): 2.6
Activity (Rattus norvegicus [11]): 2.4
Activity (Cavia porcellus [5]): 5.4

O=c1c2ccccc2sn1CCN1CC2CCC(CC2)C1
Activity (Rattus norvegicus [3]): 2.2
Activity (Cavia porcellus [12]): 1.1
Activity (Cavia porcellus [13]): 1.7
Activity (Rattus norvegicus [4]): 1.6

CCN(CC)CCn1sc2cc(Cl)c(Cl)cc2c1=O
Activity (Rattus norvegicus [3]): 2.1
Activity (Rattus norvegicus [14]): 6.5
Activity (Rattus norvegicus [15]): 1.2
Activity (Rattus norvegicus [4]): 0.8

CN(CCn1sc2ccccc2c1=O)c1ccccc1
Activity (Rattus norvegicus [3]): 1.1
Activity (Rattus norvegicus [4]): 1

O=c1c2ccccc2sn1CCc1ccccn1
pIC50 (Homo sapiens [9]): 4.70
Activity (Rattus norvegicus [14]): 0.7
pIC50 (Homo sapiens [16]): 4.92

O=c1c2cc(Cl)c(Cl)cc2sn1CCc1ccccn1
Activity (Rattus norvegicus [3]): 1
Activity (Rattus norvegicus [4]): 1

Cc1cc(C)c2c(=O)n(CCCN3CCCCC3)sc2c1
Activity (Cavia porcellus [17]): 6.7
Activity (Cavia porcellus [2]): 1.4

COc1cc(OC)c2c(=O)n(CCN3CCCCC3)sc2c1
Activity (Cavia porcellus [2]): >27
Activity (Cavia porcellus [5]): >10

O=c1[nH]sc2ccccc12
pIC50 (Homo sapiens [9]): < 3.70
Activity (Rattus norvegicus [14]): 1
pIC50 (Homo sapiens [16]): 4.47

COc1cc2sn(CCN3CCCC3)c(=O)c2cc1OC
Activity (Rattus norvegicus [3]): 1.8
Activity (Rattus norvegicus [4]): 1.1

O=c1c2ccccc2sn1CCN1CCCC1
Activity (Cavia porcellus [18]): 13.9
Activity (Rattus norvegicus [19]): 2.3
Activity (Cavia porcellus [12]): 1.9
pIC50 (Homo sapiens [16]): 4.52
Activity (Rattus norvegicus [20]): 0.9

COc1cc(OC)c2c(=O)n(CCN3CCCC3)sc2c1
Activity (Cavia porcellus [2]): 4.6
Activity (Cavia porcellus [5]): >31

O=c1c2cc(Cl)c(Cl)cc2sn1CCN1CCCCC1
Activity (Rattus norvegicus [3]): 1.5
Activity (Rattus norvegicus [4]): 1.2

COc1cc2sn(CCN3CC4CCC(CC4)C3)c(=O)c2cc1OC
Activity (Rattus norvegicus [3]): 2.9
Activity (Cavia porcellus [21]): 1
pIC50 (Homo sapiens [8]): 3.96
Activity (Cavia porcellus [22]): 1.1
Activity (Cavia porcellus [23]): 1.6
Activity (Cavia porcellus [24]): 1.9
Activity (Cavia porcellus [12]): 1.3
Activity (Cavia porcellus [25]): 1.7
Activity (Rattus norvegicus [15]): 1.9
Activity (Rattus norvegicus [4]): 1.4
Activity (Rattus norvegicus [26]): >5.8

Cc1cc2sn(CCc3ccccn3)c(=O)c2cc1C
collagen EC50 dose ratio (treated/control) (Cavia porcellus [23]): 0.8
Activity (Cavia porcellus [12]): 0.9

CCCCCn1sc2ccccc2c1=O
Activity (Rattus norvegicus [14]): 1.2

O=c1c2ccccc2sn1CCCN1CCCCC1
Activity (Rattus norvegicus [10]): 1
Activity (Cavia porcellus [2]): 3.7
Activity (Rattus norvegicus [11]): 2.4
pIC50 (Homo sapiens [16]): 4.77
Activity (Cavia porcellus [5]): >26

COc1cc2sn(CCc3ccccn3)c(=O)c2cc1OC
Activity (Rattus norvegicus [3]): 2.8
collagen EC50 dose ratio (treated/control) (Cavia porcellus [23]): 1.5
Activity (Cavia porcellus [12]): 1.1
Activity (Rattus norvegicus [4]): 1.8

O=c1c2ccccc2sn1CCCCN1CCCCC1
Activity (Cavia porcellus [2]): 1.1
Activity (Cavia porcellus [5]): 3.4

CCN(CC)CCn1sc2cc(C)cc(C)c2c1=O.O=S(=O)(O)c1ccc2ccccc2c1
Activity (Cavia porcellus [27]): 2.8
collagen EC50 dose ratio (treated/control) (Cavia porcellus [28]): >36

COc1cc2sn(CCCCc3ccccn3)c(=O)c2cc1OC
collagen EC50 dose ratio (treated/control) (Cavia porcellus [23]): 2.7
Activity (Cavia porcellus [12]): 2.4
